NR2E3 ag-1 = agonists of human NR2E3 nuclear receptor | Q9Y5X4 | CHO-S Gal4-NCOR/VP16-NR2E3 two-hybrid, luciferase | inhibition of corepressor binding, % at 3.98 µM | hit rate 0.35% among 360,000;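 active = inhibition above the mean of all tested compounds plus 3 SD, cut at about 70% in these data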;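 note: 0% = DMSO with NR2E3 transfected cells and 100% = cells lacking NR2E3 construct; higher means lower luciferase signal from less NR2E3 corepressor binding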
Target sequence (Q9Y5X4 whole entry, looked up, the tested form may be a part): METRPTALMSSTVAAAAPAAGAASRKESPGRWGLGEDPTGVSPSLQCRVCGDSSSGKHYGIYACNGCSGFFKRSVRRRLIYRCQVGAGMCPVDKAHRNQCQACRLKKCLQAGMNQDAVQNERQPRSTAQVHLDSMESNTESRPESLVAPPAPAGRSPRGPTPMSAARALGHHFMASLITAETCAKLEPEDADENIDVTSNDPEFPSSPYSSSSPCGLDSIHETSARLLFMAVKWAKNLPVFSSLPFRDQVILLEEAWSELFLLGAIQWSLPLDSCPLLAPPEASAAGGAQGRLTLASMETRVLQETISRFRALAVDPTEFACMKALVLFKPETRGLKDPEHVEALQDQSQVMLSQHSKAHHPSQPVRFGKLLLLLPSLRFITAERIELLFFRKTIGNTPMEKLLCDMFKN
SKN-1 block = C. elegans SKN-1 inhibition | C. elegans VP596 Pgst-4::GFP/RFP ratio, acrylamide-induced, 24 h | hit rate 0.49% among 360,000 | AID 624304 | inhibition, % at 21.8 µM;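 active = interference check ratio from 0.5 to 1.5 plus GFP to RFP signal ratio inhibition reaching or exceeding a fixed threshold, cut at about 30% in these data, passing the limit was not always enough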
NR2E3 ag-2 = activates human photoreceptor nuclear receptor NR2E3 | GST-NR2E3/biotin-RetCOR TR-FRET, 1536-well | inhibition of corepressor binding, % at 4.78 µM | hit rate 0.12% among 320,000 | AID 2300;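 active = percent inhibition above the cutoff of mean plus 3 SD of all tested compounds, set per screening campaign, cut at about 20% in these data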;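 note: 0% = DMSO wells and 100% = biotin wells as full block of FRET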
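Test system: GST-NR2E3 and biotin-RetCOR proteins | Quantity: 1.35 nM GST-tagged NR2E3 final | Medium: Tris pH 7.5 | Also added: 7 nM biotin-RetCOR | Dosing: Compound at 4.8 µM, single dose | Timing: 5 h at 4 °C | Detection: Time-resolved FRET | Read-out basis: Percent inhibition | Benchmarks: Biotin wells as high control, 0.6% DMSO wells as low control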
NR1D1 modulator = modulates human Rev-erb alpha binding to DNA; P20393; Rev-erbα–FITC-DNA binding, fluorescence polarization, 90 min; activity, % at 10 µM; hit rate 0.79% among 370,000;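 active = activity above about 14%, limit read from the data; passing the limit was not always enough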;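 note: 0% = DMSO wells with 35 nM protein and 100% = DMSO wells with 750 nM protein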
PG9 Ab binder = binds the HIV-1 gp120 antibody PG9; hit rate 0.43% among 360,000; TR-FRET gp120-PG9 antibody binding; inhibition, % at 6.7 µM; in the data active = inhibition above about 8.5%
MT1-MMP act inh = MT1-MMP (human) activation inhibition; GFP/RFP ratio change, % at 20 µM; hit rate 0.061% among 360,000; HT1080 RFP-PRO-GFP cells, GFP/RFP ratio fluorescence, overnight; percent of plate control window, DMSO zero; AID 651647;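 active = GFP/RFP ratio change of at least 30% with cell ATP level not reduced by more than half and red fluorescence within 50% of control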
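Test system: HT1080 RFP-PRO-GFP cells; Benchmarks: DMSO and RFP-L50D-GFP cell wells; Timing: cells overnight before dosing, compound overnight, 37 °C, 5% CO2; Compound: one 20 µM compound dose with 1% DMSO; Read-out: GFP/RFP fluorescence ratio.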
NR2E3 ag confirm = NR2E3 agonism confirmed in two-hybrid assay; shares compounds with NR2E3 ag-1; CHO-S mammalian two-hybrid NR2E3-NCOR, luciferase luminescence; inhibition, % at 3.98 µM; hit rate 51% among 2,300; AID 624378;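 active = average inhibition above a cutoff equal to the mean inhibition of all tested compounds plus one SD, cut at about 70% in these data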;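 note: 0% = DMSO in NR2E3 cells and 100% = DMSO in cells lacking NR2E3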
VP16 counter = reduces GAL4-VP16 reporter signal in NR2E3 counterscreen; shares compounds with NR2E3 ag-1; CHO-S GAL4-VP16 luciferase reporter, luminescence; inhibition, % at 3.98 µM; hit rate 29% among 2,300;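 active = mean inhibition above a cutoff equal to the average over all tested compounds plus one standard deviation, cut at about 70% in these data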;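 note: luciferase from a UAS reporter driven by GAL4-VP16 transactivation; 0% = DMSO with VP16-transfected cells and 100% = DMSO with cells lacking VP16; higher means less reporter light so more repression of VP16 activity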
* hit, by the source's call; / = no result given. Compounds with a hit are over-represented: about 1.9% of the library has one in this group of screens.

SMILES	NR2E3 ag-1	SKN-1 block	NR2E3 ag-2	NR1D1 modulator	PG9 Ab binder	MT1-MMP act inh	NR2E3 ag confirm	VP16 counter
C[C@H](O)[C@@H]1CN2CCc3c([nH]c4c(-c5ccccc5)cccc34)[C@@H]2C[C@@H]1N(C)C(=O)NC1CCCCC1	/	/	/	-4	-2	/	/	/
C[C@H]1CN([C@@H](C)CO)C(=O)CCCn2nncc2CO[C@@H]1CN(C)C(=O)Nc1ccccc1F	/	/	/	-3	0	/	/	/
O=C(CSc1nnc(NC(=O)C2CC2)s1)NCc1ccccc1	68	3	2	2	-1	-1	-25	-9
N#CC(c1c(Cl)cccc1N1CCCCC1)N1CCCCC1 (stereo not given)	/	/	/	-8	2	/	/	/
COc1ccc(NS(=O)(=O)c2ccc(-c3cnc(C4CC4)o3)cc2)cc1OC	104*	-1	0	6	-2	-12	94*	85*
COC(=O)c1c(C)oc2ccc(N(C(C)=O)S(=O)(=O)c3ccccc3)cc12	98*	3	5	1	-1	5	84*	65
COc1ccc(C2C(C(=O)c3ccc(C)o3)=C(O)C(=O)N2Cc2cccnc2)cc1OC (stereo not given)	-11	-2	0	0	8	-1	/	/
Cc1ccc(-n2c(COc3ccccc3)nnc2SCC(=O)Nc2ccc3c(c2)OCO3)cc1	/	/	/	-2	/	/	/	/
Cc1ccc(CS(=O)(=O)c2ncc(Cl)c(C(=O)Nc3nnc(C(C)C)s3)n2)cc1	57	17	-2	-3	-2	0	57	14
Cc1cccc(NS(=O)(=O)c2ccc(C3CCCCC3)cc2)c1	70*	1	3	2	0	-8	93*	79*
Cc1ccc(S(=O)(=O)N2[C@@H](c3ccc(C(C)(C)C)cc3)C(C(=O)O)=CC[C@H]2c2ccc(Cl)cc2)cc1	99*	0	/	-8	-3	-6	99*	66
Cc1ccn2c(NC3CCCC3)c(-c3ccccn3)nc2c1	69	-2	-1	0	-4	0	9	-42
O=C(Nc1c(-c2ccccc2)nc2ncccn12)c1ccc(F)cc1	/	/	/	-1	/	/	/	/
CC(C)(C)OC(=O)NCCCCCc1cn([C@@H](CO)C(=O)NCCCCCCCCCCC(=O)N2CCN(C(=O)OC(C)(C)C)CC2)nn1	66	2	3	0	2	1	83*	74*
O=S(=O)(c1ccccc1)N1CCC(O)(CSc2ccc(Cl)cc2)CC1	78*	-2	1	1	-1	1	95*	79*
N#C/C(=N\Nc1cccc([N+](=O)[O-])c1)C(=O)c1ccc(Br)cc1	95*	-7	-1	3	0	-26	99*	86*
CC(C)CNC(=O)OCc1cn(Cc2ccc(F)c(F)c2)nn1	/	/	/	-3	/	/	/	/
N#Cc1ccc(-c2csc(-c3ccno3)n2)cc1	-16	18	-3	-3	-1	1	/	/
Cc1cc2c(nc1C)CCCN2S(=O)(=O)c1cccs1	/	/	/	6	0	/	/	/
COc1ccc(CN(C)C(=O)c2cccc(S(=O)(=O)N3CCN(c4ccccc4)CC3)c2)c(OC)c1OC	54	-5	5	4	-1	7	83*	64
N#Cc1ccccc1S(=O)(=O)N1CCN(c2nc(-c3cccs3)nc3ccccc23)CC1	/	/	/	9	/	/	/	/
CCC(C(=O)NCCC(C)C)n1ccc2cc(S(=O)(=O)N3CCCCC3)ccc21 (stereo not given)	60	6	-1	/	/	-2	49	47
COc1cc2c(O)c3c(c(-c4ccc5c(c4)OCO5)c2cc1OC)C(=O)OC3	82*	18	2	-3	-2	-16	99*	43
CC(C)c1ccc(-c2csc(NC(=O)c3cccs3)c2C(=O)O)cc1	49	8	0	-9	0	-5	94*	16
COc1ccccc1CNc1nc(NCc2ccc(C)cc2C)c2sccc2n1	55	4	/	/	/	-3	65	61
SMILES	NR2E3 ag-1	SKN-1 block	NR2E3 ag-2	NR1D1 modulator	PG9 Ab binder	MT1-MMP act inh	NR2E3 ag confirm	VP16 counter
O=C(CNc1cccc(S(=O)(=O)N2CCCC2)c1)Nc1ccc(C(F)(F)F)cc1	60	5	4	7	-1	11	64	47
CNC(C)C(=O)NC(C(=O)N1CCCC1C(=O)Nc1cccc2ncccc12)C(C)C (stereo not given)	/	/	/	0	/	/	/	/
CCOc1ncccc1C(=O)OCC(=O)Nc1ccc(Cl)cn1	-14	15	/	-1	-2	-2	/	/
Cc1ccc(-c2c(C#N)c(N)n(-c3ccccc3C)c(=O)c2C#N)cc1	-2	-15	/	-4	-1	-2	/	/
Cc1ccc(NS(=O)(=O)c2ccc(C(=O)N3CCN(c4ncccn4)CC3)cc2)cc1	83*	9	-1	1	0	-14	74*	57
Cc1cc(C)cc(NC(=O)NC2CCN(S(=O)(=O)c3ccc(F)cc3)CC2)c1	/	/	/	-4	/	/	/	/
CC(C)(C)c1ccc(CC(=O)N2CCC2(C)C(=O)Nc2cnc3ccccc3c2)cc1 (stereo not given)	67	3	/	-4	-1	-5	66	48
Cc1c(CCCN)c2ccccc2n1Cc1ccccc1	50	-5	2	-1	3	-16	-4	4
Nc1[nH]c(C(=O)c2ccccc2)c(-c2ccc(Cl)cc2)c1C(=O)c1c[nH]c2ccc(F)cc12	/	/	/	4	-1	/	/	/
COc1cc(F)ccc1-c1cc(C(=O)NCc2cc(C(F)(F)F)cc(C(F)(F)F)c2)[nH]n1	19	-1	/	11	-1	-1	/	/
COC(=O)c1ccc(Cn2ccc3ccc(-c4ccc5ccn(Cc6ccc(C(=O)OC)cc6)c5c4)cc32)cc1	/	/	/	22	/	/	/	/
COc1ccc(NS(=O)(=O)c2ccc3c(c2)OCCO3)cc1OC	100*	-3	2	-2	3	4	84*	73*
Cc1cc(C)nc(SCC(=O)Nc2ccnc3ccccc23)n1	84*	0	1	-3	1	-3	92*	83*
Nc1[nH]c(C(=O)c2ccc(Br)cc2)c(-c2ccc(Br)cc2)c1C(=O)NCc1cccc2ccccc12	/	/	/	-3	-1	/	/	/
COc1ccc(C(=O)c2sc(NC(C)C)nc2N)cc1OC	59	27	3	1	1	-11	37	10
Cc1nc2sccn2c1-c1csc(NCc2ccccc2)n1	62	8	1	-1	-2	12	86*	71*
CC1CCN(C(=O)c2ccc(S(=O)(=O)N3CCOCC3)cc2)CC1	3	-10	4	-1	-1	-3	/	/
CCC1SC(C)C/C(=N/NC(N)=O)C1C (stereo not given)	5	6	3	-3	-2	-1	/	/

Source: PubChem
